Compound activity: PubChem, several laboratories
UPR CHOP act = apoptotic UPR (CHOP) activation | CHO-CHOP luciferase reporter, luminescence; percent of tunicamycin response over DMSO baseline | activation, % at 10 µM | hit rate 0.34% among 330,000;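 active = at 10 µM dose, activation of 40% or more, normalized to positive control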;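 also: 100% = tunicamycin at 10 µg/mL and 0% = DMSO alone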
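Assay system: CHO-CHOP cells, stable luciferase reporter of PERK-eIF2a-CHOP signalling / Buffer or medium: F12 plus 10% serum / Compound dosing: one dose, 10 µM in 0.5% DMSO / Times: 6 h compound treatment, 37 °C / Technique: luciferase luminescence / Read-out: % reporter activation, DMSO baseline versus tunicamycin full activation / Benchmarks: tunicamycin and DMSO controls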
UPR XBP1 act = adaptive UPR (XBP1) activation; activation, % at 20 µM; AID 463104; hit rate 0.33% among 330,000; CHO-XBP1 luciferase reporter, IRE1-XBP1 UPR activation, luminescence; percent of tunicamycin response, DMSO as zero;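 active = versus positive control, 20 µM dose yields 30% or more activation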;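 also: 100% = tunicamycin at 10 µg/mL and 0% = DMSO only wells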
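Material: CHO-XBP1 cells stably carrying IRE1-XBP1-driven luciferase reporter / Amount: 1000 cells per well / Compound: 20 µM, 1% DMSO / Times: 6 h treatment, 37 °C / Detection: luciferase luminescence / Measure: % activation of reporter signal versus tunicamycin and DMSO controls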
PvdQ acylase = P. aeruginosa PvdQ acylase inhibition | purified PvdQ acylase, fluorescence plate reader | inhibition, % at 10 µM | hit rate 0.063% among 340,000; in the data active = inhibition above about 30%, passing the limit was not always enough;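 also: 0% = vehicle neutral wells and 100% = reference inhibitor wells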
CHOP inh = inhibitors of CHOP induction in ER stress response; CHO-K1 CHOP-promoter luciferase, tunicamycin-induced, 15-18 h; inhibition, % at 10 µM; hit rate 3.8% among 220,000;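 active = compounds that reduced the stress-induced luciferase reporter signal by more than about 70% of percent inhibition, limit read from the data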;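 also: 0% = tunicamycin plus vehicle and 100% = wells without tunicamycin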
CHOP inh conf = confirmation of CHOP induction inhibitors. shares compounds with CHOP inh. CHO-CHOP promoter luciferase reporter, tunicamycin-induced, luminescence. inhibition, % at 10 µM. hit rate 45% among 2,100. AID 504437;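 active = mean of three repeat readings of reporter signal inhibition above a set limit, cut at about 70% in these data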;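 also: 0% = tunicamycin plus vehicle and 100% = wells lacking tunicamycin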
UPR CHOP confirm = apoptotic UPR (CHOP) activation, confirmed | CHO-CHOP cells, CHOP-luciferase reporter luminescence; percent of tunicamycin response, DMSO as zero | AID 463112 | activation, % at 10 µM | shares compounds with UPR CHOP act | hit rate 64% among 1,000; in the data active = activation above about 33%;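 also: 0% = DMSO wells and 100% = tunicamycin 10 µg/mL wells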
UPR XBP1 confirm = confirmation of adaptive unfolded protein response (XBP1) activators. shares compounds with UPR XBP1 act. CHO-XBP1 IRE1-XBP1 luciferase reporter, luminescence. activation, % at 20 µM. hit rate 63% among 1,000;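 active = reporter signal at least 30% of the positive control's activation in two or more of four replicate wells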;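 also: plate controls were DMSO negative control for no effect and tunicamycin 10 µg/mL positive control for full effect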
* = called active by the depositor; nt = not tested or not shown. Many of the other results were omitted from the sample, so hits are more common in it than they were.

SMILES | UPR CHOP act | UPR XBP1 act | PvdQ acylase | CHOP inh | CHOP inh conf | UPR CHOP confirm | others
COC(=O)c1c(NC(C)=O)sc(C(=O)Nc2ccccc2)c1C | 2.0 | 3.8 | 0.4 | -31.1 | nt | nt
CCOC(=O)CCS(=O)(=O)c1nc(-c2ccccc2)cc(C(F)(F)F)n1 | 72.8* | -10.8 | 8.9 | nt | 136.4* | -8.8
Cc1ccc(Nc2nc(NCc3ccco3)c3ccccc3n2)cc1 | 22.0 | 61.4* | -9.8 | 106.0* | 114.7* | nt | UPR XBP1 confirm=72.3*
O=C(Cc1csc(Nc2nc(=S)[nH]c3ccccc23)n1)NCCCN1CCN(c2ccccc2F)CC1 | 2.9 | 63.5* | 7.3 | 105.4* | 84.8* | nt | UPR XBP1 confirm=18.7
CC1(c2ccc(Cl)cc2)NC(=O)N(CC(=O)N2CCc3ccccc32)C1=O (centres undefined) | 0.0 | 1.2 | -7.7 | nt | nt | nt
N=C(N)c1ccc(OCCCCCOc2ccc(C(=N)N)cc2)cc1 (tested in a mixture with another compound) | nt | nt | nt | 32.6 | nt | nt
Oc1ccc(/C=N/Nc2nc(N3CCCCCC3)nc(N3CCCCCC3)n2)c(O)c1 | 10.5 | 39.4* | -7.3 | 103.4* | 97.8* | nt | UPR XBP1 confirm=11.3
COc1ccc(-c2cc(C(F)(F)F)nc(S(C)(=O)=O)n2)cc1 | 43.1* | 2.3 | -1.3 | 106.1* | -138.7 | 8.8
CS(=O)(=O)c1nc(-c2ccc(Br)cc2)cc(-c2ccccc2)c1C#N | 278.8* | 10.6 | -4.1 | 108.4* | -30.3 | 130.4*
C[C@@H](NCCc1ccc(O)cc1)[C@@H](O)c1ccc(O)cc1 | -0.4 | 1.5 | 3.1 | -7.2 | nt | nt
O=C(/C=C/c1ccccc1)NC(NC(=S)Nc1cccc(Cl)c1)C(Cl)(Cl)Cl (centres undefined) | 36.4 | 51.2* | -9.7 | 110.6* | 42.1 | nt | UPR XBP1 confirm=30.2*
COc1ccc(/C=C2\C(=O)ON=C2c2ccccc2)cc1OC | 3.3 | -1.1 | -9.0 | nt | nt | nt
CCc1c(C)nc(Nc2nc(C)c3cc(OC)ccc3n2)[nH]c1=O | 1.9 | 12.6 | -14.8 | 13.6 | nt | nt
Cc1ccc(S(=O)(=O)CCSc2n[nH]c(=O)n2-c2ccc3c(c2)OCCO3)cc1 | 0.9 | -0.8 | 3.7 | -3.8 | nt | nt
CCOC(=O)c1c2ccc(OCC(=O)N/N=C/c3ccc(C)cc3)cc2n2ccccc12 | 157.5* | 122.9* | -4.3 | 103.6* | 113.7* | 61.3* | UPR XBP1 confirm=105.9*
C=CCNC(=O)c1c(CSc2ccc(Cl)cc2)noc1C(=O)NCc1ccccc1 | 1.5 | -2.2 | -2.7 | nt | nt | nt
O=C(O)C1CCN(C(=O)CCc2ccccc2)CC1 | 0.6 | -2.1 | 10.5 | 8.2 | nt | nt
COCCN1CN(S(=O)(=O)c2cccc(Cl)c2)c2nc3ccccc3nc21 | 1.9 | -1.7 | -8.1 | nt | nt | nt
CCCCC(=O)/C=C/n1c(=S)oc2ccccc21 | 119.7* | -1.3 | -20.0 | 107.8* | 2.9 | 21.5
Cc1ccc(-c2nnc(-c3ccc(NC(=O)Cc4cccs4)cc3)o2)cc1 | 41.3* | 141.8* | 5.4 | 105.3* | 102.2* | 14.8 | UPR XBP1 confirm=51.6*
COc1ccc(-c2cc(C3CCN(CC(O)C(F)(F)F)CC3)[nH]n2)cc1 (centres undefined) | 1.7 | -0.9 | 4.9 | nt | nt | nt
COCC1CCCCN1C(=O)c1ccc2nc(Cc3ccc(OC)c(OC)c3)oc2c1 (centres undefined) | 0.9 | -2.5 | -3.0 | nt | nt | nt
O=C(CSc1ccc(-c2ccncc2)nn1)c1ccc(Cl)cc1 | 1.6 | -1.5 | -0.2 | 4.1 | nt | nt
CC[C@@H](C)[C@H](NC(=O)OC(C)(C)C)c1nnc(S(=O)(=O)Cc2cc(C)ccc2C)o1 | 225.4* | -15.7 | -10.0 | 114.9* | 123.3* | 100.3*
CCOC(=O)C1=CN(Cc2ccco2)S(=O)(=O)N(CC)C1c1ccccc1 (centres undefined) | 0.6 | 0.6 | 1.6 | nt | nt | nt
SMILES | UPR CHOP act | UPR XBP1 act | PvdQ acylase | CHOP inh | CHOP inh conf | UPR CHOP confirm | others
O=C(c1ccc(Cl)c(F)c1F)N1CCOCC1 | 2.0 | -1.1 | -5.3 | 13.6 | nt | nt
Cc1ccc2c(c1)C(=O)CC(c1ccccc1)S2 (centres undefined) | nt | nt | 3.1 | nt | nt | nt
CCCc1cc(C(=O)NC2CCCCC2)no1 | 1.4 | 1.7 | 1.0 | 0.0 | nt | nt
Cc1ccc(-c2nn(-c3ccccc3)cc2C=C2C(=O)CC(C)(C)CC2=O)cc1 | 47.6* | 12.6 | -11.6 | 98.4* | -9.4 | 206.1*
Cc1ccc(N2CCN(C(=O)c3cn(CC4CCCCC4)nn3)C(C)C2)cc1 (centres undefined) | 0.8 | -0.2 | 0.0 | nt | nt | nt
Cc1ccc(C)c(NC(=O)/C(C#N)=C/c2cn(CC(=O)NCc3ccco3)c3ccccc23)c1 | 111.0* | 223.7* | -11.9 | 106.0* | 58.1 | 51.0* | UPR XBP1 confirm=15.7
Oc1cccc(-c2nc3c4c(ncn3n2)-c2ccccc2CC42CCCC2)c1 | 5.3 | 31.0* | -9.4 | 99.5* | 82.6* | nt | UPR XBP1 confirm=50.4*
CN(C)c1ncc(C2=C(Cl)C(=O)C(N3CCCC3)=C(Cl)C2=O)s1 | 83.2* | 0.8 | 13.5 | 108.1* | 63.7 | -7.5
N#C/C(=C/c1ccccc1[N+](=O)[O-])C(=O)NCc1ccco1 | 4.0 | -2.0 | -8.3 | 8.9 | nt | nt
O=[N+]([O-])c1cc(-c2ncccn2)c([N+](=O)[O-])s1 | 72.7* | -5.0 | 2.6 | 108.8* | -111.7 | 163.8*
Cc1ccc(S(=O)(=O)N2CCOCC2)cc1C(=O)NCCc1ccc(Cl)cc1 | 1.7 | 0.1 | 5.2 | nt | nt | nt
CN(Cc1ccccc1)C(=O)c1cccc(NC(=O)Cc2ccc(NC(=O)C3CCN(C(=O)C4CC4)CC3)cc2)c1 | nt | nt | -19.6 | nt | nt | nt
CCc1cc(Cn2nc(-c3ccccc3)cc2C(=O)NCC2CC2)on1 | -1.3 | 2.2 | -14.1 | nt | nt | nt
O=C(Nc1ccc(O)c(-c2nc3ccccc3s2)c1)c1cc(=O)c2ccccc2o1 | 0.7 | 41.6* | 2.5 | 107.9* | 21.0 | nt | UPR XBP1 confirm=93.5*
Cc1cc(C)cc(NC(=O)/C(C#N)=C/c2cn(CC(=O)NCc3ccco3)c3ccccc23)c1 | 276.5* | 151.8* | 6.7 | 106.0* | 105.6* | 44.0* | UPR XBP1 confirm=295.1*
COc1ccc(-c2cc(C(F)(F)F)nc(N)n2)cc1 | 3.6 | 3.8 | -2.7 | 8.1 | nt | nt
Cc1cc(NC(=O)CSc2nc3sc4c(c3c(=O)n2C)CCCC4)no1 | -0.5 | -1.0 | 2.7 | 29.9 | nt | nt
NC(=O)c1nsc(C(=O)N(c2ccc(F)cc2)C(C(=O)NCC2CCCO2)c2c[nH]c3ccccc23)c1N (centres undefined) | 0.6 | 0.8 | 18.7 | nt | nt | nt
CCc1ccc(-n2c(=S)sc3c(=O)n(-c4ccccc4)c(SCC(=O)O)nc32)cc1 | 1.5 | 2.6 | -6.7 | nt | nt | nt
O=C1COc2ccc(C(=O)CCl)cc2N1 | 148.4* | -6.0 | 2.6 | 100.7* | 18.4 | -6.7
Cc1ccc(NC(=O)c2cc(NC(=O)c3ccco3)ccc2N2CCOCC2)cc1 | -1.0 | -0.6 | 6.1 | 42.4 | nt | nt
Cn1nc([N+](=O)[O-])c(C(C#N)c2ccccn2)c(Cl)c1=O (centres undefined) | 73.2* | -4.2 | 2.5 | 102.8* | 49.3 | 49.0*
NNC(=O)CSc1cccc2cccnc12 | 1.0 | 0.5 | -6.5 | 22.5 | nt | nt
